Results from article PMC9950857 (RSC Advances, 2023).
pIC50, pKd: −log10 of the molar value. Marks after values point to notes of the source that are not given here.

Assays:
lipase = settings: cited from earlier work
pancreatic lipase [1] = molecular target: T1, pancreatic lipase (Sus scrofa, UniProt P00591); test: Fluorescence titration; format: binding; settings: for ΔG: from fluorescence data; for pKd: K a (binding constant)
T1 sequence (P00591 1-450): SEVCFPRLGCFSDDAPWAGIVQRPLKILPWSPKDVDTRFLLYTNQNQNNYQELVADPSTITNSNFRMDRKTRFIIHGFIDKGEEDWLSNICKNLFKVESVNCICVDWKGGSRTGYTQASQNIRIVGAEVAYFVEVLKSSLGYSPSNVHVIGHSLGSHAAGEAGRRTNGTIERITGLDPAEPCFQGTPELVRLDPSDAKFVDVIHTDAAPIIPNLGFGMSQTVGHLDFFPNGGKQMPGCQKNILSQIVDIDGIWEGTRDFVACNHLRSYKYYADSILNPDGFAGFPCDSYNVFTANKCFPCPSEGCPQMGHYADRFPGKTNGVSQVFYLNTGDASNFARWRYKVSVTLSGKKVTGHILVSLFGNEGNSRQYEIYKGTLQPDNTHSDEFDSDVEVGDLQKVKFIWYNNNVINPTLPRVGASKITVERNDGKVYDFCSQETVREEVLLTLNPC
How it was run: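 Lipase held at 6.0×10^-6 M final with 0 to 4.2×10^-5 M final test compound, in 5.0×10^-2 M Tris–HCl pH 7.4. Spectra recorded at 277, 298 and 310 K: excitation 280 nm, emission 300–500 nm, slits 5 nm. Intensities corrected for inner-filter effect.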

pancreatic lipase [2] = molecular target: T1, pancreatic lipase; test: ITC analysis of HYP titrated into lipase; format: binding
How it was run: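 Calorimetric titration: 1.0×10^-4 M lipase in the cell, containing 1% ethanol, titrated with 1.0×10^-3 M test compound. Injections at 180 s intervals, stirring at 250 rpm; other solutions degassed. First injection discarded. Integrated heats corrected for dilution and fitted against molar ratio. ΔG from −RT lnKa; ΔS from ΔG = ΔH − TΔS.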

pancreatic lipase [3] = molecular target: T1, pancreatic lipase; test: Enzymatic assay of lipase activity; format: biochemical; settings: for inhibition type: Lineweaver–Burk plots, 310 K, 405 nm, pNPC 2.0–3.6 × 10^−3 M
pancreatic lipase [4] = molecular target: T1, pancreatic lipase; test: Synchronous fluorescence spectroscopy; format: binding; settings: HYP 4.2 × 10^−5 M, 298 K
pancreatic lipase [5] = molecular target: T1, pancreatic lipase; test: Time-resolved fluorescence measurements; format: binding; settings: fluorescence titration and time-resolved fluorescence
How it was run: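 Fluorescence lifetimes of free lipase and of the lipase–test compound complex at 298 K. Excitation 280 nm, emission 345 nm. Decays analysed by tail fitting, with fits judged by χ². Average lifetime calculated as Σαiτi.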

pancreatic lipase [6] = molecular target: T1, pancreatic lipase; test: Fourier-transform infrared spectroscopy of lipase secondary structure; settings: ratio of lipase to HYP increased from 1 : 0 to 1 : 4, FT-IR, 298 K
How it was run: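 FT-IR at 298 K: 128 scans at 4 cm⁻¹ resolution. Lipase at 2.0×10^-4 M, alone or with test compound at different ratios. Background, protein and compound spectra subtracted; samples scanned over 1700–1500 cm⁻¹. Amide bands analysed by peak fitting.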

pancreatic lipase [7] = molecular target: T1, pancreatic lipase; settings: cited from earlier work
[8] = from fluorescence data at 277, 298, 310 K

For `C[C@@H]1O[C@@H](Oc2c(-c3ccc(O)c(O)c3)oc3cc(O)cc(O)c3c2=O)[C@H](O)[C@H](O)[C@H]1O` [quercetin 3-rhamnoside], the lipase inhibition (lipase) is given as “effective in lipase inhibition”.
For `O=c1c(O[C@@H]2O[C@H](CO)[C@H](O)[C@H](O)[C@H]2O)c(-c2ccc(O)c(O)c2)oc2cc(O)cc(O)c12` [HYP, quercetin-3-O-β-D-galactoside], the “K SV (Stern–Volmer quenching constant)” value (pancreatic lipase [1]; 277 K) was 7.113 ± 0.029^a × 10^4 M^−1, the KSV (pancreatic lipase [1]; 277 K) was 7.113 ± 0.029 × 10^4 M^−1 and the “n (Hill coefficient)” value (pancreatic lipase [1]; 277 K) was 1.379. For the same compound, the ΔG (pancreatic lipase [1]; 277 K) was -8.32 kcal/mol, the “K SV (Stern–Volmer quenching constant)” value (pancreatic lipase [1]; 298 K) was 6.826 ± 0.010^b × 10^4 M^−1 and the “n (Hill coefficient)” value (pancreatic lipase [1]; 298 K) was 1.337. The ΔG (pancreatic lipase [1]; 298 K) was -8.489 kcal/mol, the “K SV (Stern–Volmer quenching constant)” value (pancreatic lipase [1]; 310 K) was 6.247 ± 0.060^b × 10^4 M^−1 and the KSV (pancreatic lipase [1]; 310 K) was 6.247 ± 0.060 × 10^4 M^−1. For the same compound, the binding constant (pancreatic lipase [1]; 310 K) was 1.048e+06 M⁻¹, the “n (Hill coefficient)” value (pancreatic lipase [1]; 310 K) was 1.286 and the ΔG (pancreatic lipase [1]; 310 K) was -8.587 kcal/mol. For the same compound, the pKd (pancreatic lipase [1]; 277 K) was 6.55, the pKd (pancreatic lipase [1]; 298 K) was 6.28 and the pKd (pancreatic lipase [1]; 310 K) was 6.02. The n values (pancreatic lipase [1]; at different temperatures (277, 298, 310 K)) was “greater than 1”, the ΔH (pancreatic lipase [1]; [8]) was -6.085 kcal/mol and the ΔS (pancreatic lipase [1]; [8]) was 33.77 J mol^−1 K^−1. The pKd (pancreatic lipase [2]) was 5.20, the ΔG (pancreatic lipase [2]; ITC) was -7.091 kcal/mol and the ΔH (pancreatic lipase [2]; ITC) was -5.569 kcal/mol. The ΔS (pancreatic lipase [2]; ITC) was 21.36 J mol^−1 K^−1, the pIC50 (pancreatic lipase [3]) was 2.72 and the inhibition type (pancreatic lipase [3]) was “non-competitive inhibitor”. For the same compound, the “decrease of Tyr residue fluorescence intensity” value (pancreatic lipase [4]; Δλ = 15 nm) was 65.86%, the “decrease of Trp residue's fluorescence intensity” value (pancreatic lipase [4]; Δλ = 60 nm) was 73.65% and the quenching mechanism (pancreatic lipase [5]) was “static quenching”. The “decrease of α-helix in lipase” value (pancreatic lipase [6]) was 1.6%.
For `CCCCCCCCCCC[C@@H](C[C@@H]1OC(=O)[C@H]1CCCCCC)OC(=O)[C@H](CC(C)C)NC=O` [orlistat, reference compound], the inhibition type (pancreatic lipase [3]) is listed as “competitive inhibition” and the reversibility of inhibition (pancreatic lipase [7]) is listed as “irreversible inhibition”.
